Shown are actives, neighbours in structure and some others; about 1.8% of the full set was active somewhere.
M4 antag = blocks acetylcholine activation of human M4 receptor; P08173; CHO-hM4 cells, ACh EC80, Fluo-8 calcium fluorescence; inhibition, % at 3 µM; hit rate 0.73% among 360,000; AID 624125;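 active = inhibition above its plate's cutoff, the mean inhibition of sample wells plus 3 SD, cut at about 27% in these data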;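 note: 0% = acetylcholine EC80 with DMSO and 100% = DMSO without agonist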
Target sequence (P08173 whole entry, looked up): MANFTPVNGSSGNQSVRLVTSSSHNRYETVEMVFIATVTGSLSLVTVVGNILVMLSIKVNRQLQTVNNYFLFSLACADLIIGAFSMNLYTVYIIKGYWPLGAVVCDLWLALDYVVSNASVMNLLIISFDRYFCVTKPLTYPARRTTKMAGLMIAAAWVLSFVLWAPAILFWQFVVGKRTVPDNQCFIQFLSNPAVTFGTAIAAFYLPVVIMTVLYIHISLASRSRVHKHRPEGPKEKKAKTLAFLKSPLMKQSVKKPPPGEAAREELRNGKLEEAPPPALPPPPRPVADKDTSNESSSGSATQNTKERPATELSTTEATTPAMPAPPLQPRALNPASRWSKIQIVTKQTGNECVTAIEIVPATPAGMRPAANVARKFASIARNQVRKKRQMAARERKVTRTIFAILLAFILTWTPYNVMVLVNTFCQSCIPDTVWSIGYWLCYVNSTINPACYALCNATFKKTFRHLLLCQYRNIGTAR
M5 ag = agonists of human muscarinic M5 receptor (CHRM5); hit rate 0.19% among 360,000; AID 624037; activation, % at 3 µM; P08912; CHO-K1 hM5 cells, Fluo-8 calcium fluorescence; 0% DMSO wells, 100% maximal acetylcholine response;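 active = activation above the run's mean over test compounds plus 3 SD, cut at about 23% in these data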;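 note: signal is peak over basal fluorescence ratio across the kinetic read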
M5 PAM = CHRM5 positive allosteric modulation. P08912. CHO-K1 hM5, Fluo-8 calcium, ACh EC20 PAM; 0% = ACh EC20, 100% = ACh EC100. activation, % at 3 µM. hit rate 0.3% among 360,000;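 active = activation above the run cutoff, the mean activation of all test compounds plus 3 SD, cut at about 18% in these data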
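Replicates: One well per compound, no replicates | System: Human M5 receptor in CHO-K1 cells | Benchmarks: Low control EC20 acetylcholine (0%), high control EC100 acetylcholine (100%) | Probe or stimulus: Acetylcholine, EC20 level | Times: Fluo-8 loading 80 min at 37 °C plus 30 min room temperature | Signal: Intracellular calcium via Fluo-8 fluorescence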
CHRM5 antagonist = CHRM5 antagonism in calcium assay; CHO-hM5 cells, Fluo-8 calcium fluorescence, ACh EC80; inhibition, % at 3 µM; hit rate 0.59% among 360,000;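 active = inhibition above a per-plate cutoff, the mean of that plate's test compounds plus 3 SD, cut at about 27% in these data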;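 note: 0% = acetylcholine EC80 with DMSO and 100% = DMSO without agonist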
CHRM4 agonist = CHRM4 agonism in calcium assay; P08173; CHO-K1 hM4/Gqi5, Fluo-8 calcium fluorescence; vehicle 0%, full acetylcholine response 100%; activation, % at 3 µM; hit rate 0.14% among 360,000; AID 624127;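 active = activation above the run mean over all test wells plus 3 SD, cut at about 32% in these data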;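 note: peak over basal fluorescence ratio per well then scaled between controls; 0% = DMSO wells and 100% = acetylcholine at EC100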
M4 PAM = potentiates acetylcholine response at human M4 receptor | hit rate 0.4% among 360,000 | P08173 | AID 624126 | CHO-K1 hM4/Gqi5, Fluo-8 calcium fluorescence, ACh EC20; 0% = ACh EC20, 100% = maximal ACh | activation, % at 3 µM;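 active = activation above its plate's cutoff, the mean activation of sample wells plus 3 SD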
* hit, by the source's call.

How did CCN(CC)CC#CCC(O)(c1ccccc1)C1CCCCC1 (stereo unspecified) do in these assays?
M4 antag: 76*; M5 ag: -10; M5 PAM: -18; CHRM5 antagonist: 72*; CHRM4 agonist: 2; M4 PAM: -25

Results for CN1C(=S)N(c2cccnc2)C(=O)/C1=C\c1ccc(N(C)C)cc1 ?
M4 antag: 11; M5 ag: 60*; M5 PAM: -21; CHRM5 antagonist: 31*; CHRM4 agonist: 14; M4 PAM: -7

What do the screens show for `CCOc1ccccc1C(=O)OCC(=O)NCC1CCCCC1`?
M4 antag: 42*; M5 ag: -5; M5 PAM: 2; CHRM5 antagonist: -6; CHRM4 agonist: -3; M4 PAM: -9

How did CCCCCN1C=CC=C/C1=C\C=C(C#N)C#N do in these assays?
M4 antag: 14; M5 ag: 10; M5 PAM: -3; CHRM5 antagonist: -1; CHRM4 agonist: 4; M4 PAM: -11

How did CCOC(=O)c1nn(-c2ccc(Cl)cc2)c(C)cc1=O do in these assays?
M4 antag: 5; M5 ag: 0; M5 PAM: -6; CHRM5 antagonist: 11; CHRM4 agonist: 2; M4 PAM: -2

How did CCC1(c2ccccc2)NC(=O)N(CC(=O)N(C)CC(=O)Nc2ccc(F)c(F)c2F)C1=O (stereo unspecified) do in these assays?
M4 antag: -11; M5 ag: 3; M5 PAM: 9; CHRM5 antagonist: -4; CHRM4 agonist: 0; M4 PAM: 12

Results for O=C(c1ccc(F)cc1)N1CCCN(c2nc(-c3ccccc3)ns2)CC1 ?
M4 antag: -11; M5 ag: 6; M5 PAM: 20*; CHRM5 antagonist: -13; CHRM4 agonist: 2; M4 PAM: -4

Results for CCOC(=O)C1CCN(C(=O)N(CC)CC)CC1 ?
M4 antag: 2; M5 ag: 3; M5 PAM: 3; CHRM5 antagonist: -3; CHRM4 agonist: 1; M4 PAM: 0

Results for COc1cccc(C2SCC(=O)N2c2ccc(Cl)cc2)c1OC (stereo unspecified) ?
M4 antag: 59*; M5 ag: -8; M5 PAM: -20; CHRM5 antagonist: 28*; CHRM4 agonist: -3; M4 PAM: -36

Results for Cc1nc(N)c(C#N)c(-c2ccccc2Cl)c1C ?
M4 antag: -1; M5 ag: 11; M5 PAM: 0; CHRM5 antagonist: -4; CHRM4 agonist: 2; M4 PAM: 29*

What do the screens show for `CCC(O)(CCN1CCCCC1)c1ccccc1` (stereo unspecified)?
M4 antag: 33*; M5 ag: -10; M5 PAM: -23; CHRM5 antagonist: 23; CHRM4 agonist: 0; M4 PAM: -13

What do the screens show for `COc1cccc(CN2CCNC(=O)C2CC(=O)N(C)C2CCCCC2)c1` (stereo unspecified)?
M4 antag: 0; M5 ag: -2; M5 PAM: 2; CHRM5 antagonist: 3; CHRM4 agonist: 1; M4 PAM: 10

Results for O=C(CN1C(=O)COc2ccc(Cl)cc21)NCC1CCCO1 (stereo unspecified) ?
M4 antag: -14; M5 ag: -1; M5 PAM: 4; CHRM5 antagonist: -1; CHRM4 agonist: 2; M4 PAM: 3

What do the screens show for `CCOC(=O)[C@]12CCCC=C1N(Cc1ccc3c(c1)OCO3)C(=O)[C@H](CC(=O)NCc1ccc(C)o1)C2`?
M4 antag: -11; M5 ag: 2; M5 PAM: 9; CHRM5 antagonist: 1; CHRM4 agonist: 2; M4 PAM: 3

How did CCN1/C(=C/C=C/c2sc3ccccc3[n+]2CC)Sc2ccccc21 do in these assays?
M4 antag: 16; M5 ag: 3; M5 PAM: -12; CHRM5 antagonist: 18; CHRM4 agonist: 11; M4 PAM: -9

Results for Cc1nc2ccccc2cc1OCc1ccc(Cl)cc1 ?
M4 antag: 19; M5 ag: 6; M5 PAM: -14; CHRM5 antagonist: 30*; CHRM4 agonist: 5; M4 PAM: -14

Source: PubChem (The Scripps Research Institute Molecular Screening Center)
